*1 amine or outer side, *2 acyl side, *3 side chain or, on linkers, in order; H or OH if unused. Where a SMILES comes first, the peptide text is derived from it. [ ]: non-standard residue; d: D form. The star is where a group is joined. X2 = CC[C@H](C)[C@H](N*)C(=O)NC(=O)[C@@H](N)Cc1ccccc1; Sta = CC(C)C[C@H](N)[C@@H](O)CC(=O)O; X1 = CC(C)CC(N[*:1])C(O)CC(=O)[*:2]; hhPhe = N[C@@H](CCCc1ccccc1)C(=O)O; X3 = CC(=O)[C@H](CCCCN)N*; Orn = NCCC[C@H](N)C(=O)O; Nva = CCC[C@H](N)C(=O)O; For = O=C* Bounds are passed on as bounds.

As a reminder, the IC50 is the midpoint of a concentration-inhibition curve. A lower IC50 goes with inhibition by little substance.

Assay [1] deals with T1, Renin (Homo sapiens, UniProt P00797).
T1 sequence (P00797 whole entry): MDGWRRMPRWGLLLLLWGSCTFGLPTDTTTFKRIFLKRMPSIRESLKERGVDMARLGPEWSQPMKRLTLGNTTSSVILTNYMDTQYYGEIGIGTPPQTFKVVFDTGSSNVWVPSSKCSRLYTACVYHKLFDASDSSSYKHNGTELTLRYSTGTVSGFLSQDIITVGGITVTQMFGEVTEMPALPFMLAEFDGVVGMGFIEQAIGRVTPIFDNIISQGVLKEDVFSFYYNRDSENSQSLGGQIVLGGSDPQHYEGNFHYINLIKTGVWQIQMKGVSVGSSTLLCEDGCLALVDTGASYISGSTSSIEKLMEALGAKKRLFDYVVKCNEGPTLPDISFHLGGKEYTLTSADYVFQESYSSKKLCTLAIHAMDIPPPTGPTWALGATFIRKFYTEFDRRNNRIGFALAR
The assay is described as follows: Inhibitory activity against human plasma renin. The format is cell-free. A digest of the protocol:
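Pooled human plasma from about 500 hypertensive patients, collected by renal vein catheterization into chilled EDTA, trypsin-activated. PMSF 5 mM, 8-hydroxyquinoline sulfate 3 mM and a further 5 mM EDTA were added, giving about 10 ng AI mL⁻¹ h⁻¹. Plasma at pH 7.4 with serial peptide dilutions was incubated 1 h at 37 °C against a 0 °C blank, quenched at pH 8.5, and angiotensin I was measured by RIA.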

Assay [2] concerns the target T2, Renin (Rattus norvegicus, UniProt P08424).
T2 sequence (P08424 whole entry): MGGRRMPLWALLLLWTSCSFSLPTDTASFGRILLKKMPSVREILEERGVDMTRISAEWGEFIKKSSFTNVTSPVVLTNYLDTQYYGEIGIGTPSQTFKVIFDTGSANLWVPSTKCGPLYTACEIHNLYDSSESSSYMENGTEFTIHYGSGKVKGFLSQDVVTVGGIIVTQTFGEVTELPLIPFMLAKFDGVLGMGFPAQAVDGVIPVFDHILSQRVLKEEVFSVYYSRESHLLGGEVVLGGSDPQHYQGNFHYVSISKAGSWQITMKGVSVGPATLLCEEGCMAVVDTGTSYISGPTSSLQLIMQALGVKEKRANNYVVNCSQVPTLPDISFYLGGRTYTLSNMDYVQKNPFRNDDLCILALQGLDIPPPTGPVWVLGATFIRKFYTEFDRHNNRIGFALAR
In words: Inhibitory potency on plasma renin obtained from Sprague-Dawley rats. The format is cell-free. In a few lines:
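Dog, rabbit or rat plasma was collected into 5 mM EDTA at 0 °C, spun at 4 °C, then given PMSF 5 mM and 8-hydroxyquinoline sulfate 3 mM. Plasma at pH 7.4 with serial inhibitor dilutions was incubated 1 h at 37 °C, with a 0 °C blank. The reaction was quenched at pH 8.5, and angiotensin I was measured by RIA with ¹²⁵I tracer in anti-AI-coated tubes. The ratio is species IC50 divided by human IC50.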

As for `CC(C)[C@H](NC(=O)[C@@H](CCCc1ccccc1)NC(=O)[C@H](Cc1c[nH]cn1)NC(=O)[C@H](Cc1ccccc1)NC(=O)[C@@H]1CCCN1C(=O)[C@H](Cc1c[nH]cn1)NC(=O)[C@@H]1CCCN1)C(=O)N[C@@H](Cc1ccc(O)cc1)C(=O)N[C@@H](CCCCN)C(N)=O`, 0.027 µM corresponded to half-maximal inhibition in assay [1] (IC50).
Same read-out and setting: the result for `CC[C@H](C)[C@H](NC(=O)CC(O)C(CC(C)C)NC(=O)[C@@H](N)Cc1ccccc1)C(=O)NC(=O)[C@@H](N)Cc1ccccc1` (stereo partly drawn) reads over 100 µM; that for `CC[C@H](C)[C@H](NC(=O)CC(O)C(CC(C)C)NC(=O)[C@H](Cc1cnc[nH]1)NC(=O)[C@H](Cc1ccccc1)NC(=O)[C@@H]1CCCN1)C(=O)NC(=O)[C@@H](N)Cc1ccccc1` (stereo partly drawn), 0.22 µM.
The same measure, in the same setting: as for `CC[C@H](C)[C@H](NC(=O)CC(O)C(CC(C)C)NC(=O)[C@H](Cc1ccccc1)NC(=O)[C@H](Cc1ccccc1)NC(=O)[C@@H]1CCCN1)C(=O)NC(=O)[C@@H](N)Cc1ccccc1` (stereo partly drawn), the figure is 0.43 µM.
For `CC(C)CC(NC(=O)[C@H](Cc1c[nH]cn1)NC(=O)[C@H](Cc1ccccc1)NC(=O)[C@@H]1CCCN1)C(O)CC(N)=O` (stereo partly drawn), half-maximal inhibition in assay [1] (IC50) was put at 68 µM.
Same read-out and setting: as for `CC(C)[C@H](NC(=O)[C@H](Cc1ccccc1)NC[C@H](Cc1ccccc1)NC(=O)[C@H](Cc1cnc[nH]1)NC(=O)[C@H](Cc1ccccc1)NC(=O)[C@@H]1CCCN1C(=O)[C@H](N)Cc1cnc[nH]1)C(=O)N[C@@H](Cc1ccc(O)cc1)C(=O)O`, the figure is 0.58 µM; as for `CC[C@H](C)[C@H](NC(=O)CC(O)C(CC(C)C)NC(=O)[C@H](Cc1cnc[nH]1)NC(=O)[C@H](Cc1ccccc1)NC(=O)[C@@H]1CCCN1C(C)=O)C(=O)N[C@@H](Cc1cnc[nH]1)C(=O)N[C@@H](CCCCN)C(=O)O` (stereo partly drawn) (Ac-PFH[X1]IHK-OH), 0.04 µM.
The same measure, in the same setting: the result for `CC[C@H](C)[C@H](NC(=O)[C@H](CCCc1ccccc1)NC(=O)[C@H](Cc1cnc[nH]1)NC(=O)[C@H](Cc1ccccc1)NC(=O)[C@@H]1CCCN1C(C)=O)C(=O)N[C@@H](Cc1cnc[nH]1)C(=O)N[C@@H](CCCCN)C(C)=O` (Ac-PFH[hhPhe]IH-X3) reads 0.046 µM.
On the same count and under the same terms, the result for `CC[C@H](C)[C@H](NC(=O)CC(O)C(CC(C)C)NC(=O)[C@H](Cc1cnc[nH]1)NC(=O)[C@H](Cc1ccccc1)NC(=O)[C@@H]1CCCN1C(=O)[C@H](Cc1cnc[nH]1)NC(=O)[C@@H]1CCCN1C(C)=O)C(=O)N[C@@H](Cc1cnc[nH]1)C(=O)N[C@@H](CCCCN)C(=O)O` (stereo partly drawn) (Ac-PHPFH[X1]IHK-OH) reads 0.02 µM; that for `CC(C)CC(NC(=O)[C@H](Cc1cnc[nH]1)NC(=O)[C@H](Cc1ccccc1)NC(=O)[C@@H]1CCCN1C(=O)[C@@H](N)Cc1cnc[nH]1)C(O)CC(=O)N[C@H](C(=O)N[C@@H](Cc1ccc(O)cc1)C(=O)N[C@@H](CCCCN)C(=O)O)C(C)C` (stereo partly drawn) (H-HPFH[X1]VYK-OH), 0.4 µM; that for `CC(C)[C@H](NC(=O)[C@H](CCCN)NC(=O)[C@H](Cc1c[nH]cn1)NC(=O)[C@H](Cc1ccccc1)NC(=O)[C@@H]1CCCN1)C(=O)N[C@@H](Cc1ccc(O)cc1)C(=O)N[C@@H](CCCCN)C(N)=O` (H-PFH[Orn]VYK-NH2), 100 µM.
As for `CC[C@H](C)[C@H](NC(=O)CC(O)C(CC(C)C)NC(=O)[C@H](Cc1c[nH]cn1)NC(=O)[C@H](Cc1ccccc1)NC(=O)[C@@H]1CCCN1)C(=O)N[C@@H](Cc1c[nH]cn1)C(=O)N[C@@H](CCCCN)C(=O)O` (stereo partly drawn) (H-PFH[X1]IHK-OH), the IC50 in assay [1] is 0.9 µM.
Same read-out and setting: as for `CC[C@H](C)[C@H](NC(=O)CC(O)C(CC(C)C)NC(=O)[C@H](Cc1ccccc1)NC(=O)[C@H](Cc1ccccc1)NC(=O)[C@@H]1CCCN1C(=O)[C@H](Cc1c[nH]cn1)NC(=O)[C@@H]1CCCN1)C(=O)NC(=O)[C@@H](N)Cc1ccccc1` (stereo partly drawn) (H-PHPFF[X1]-X2), the figure is 0.03 µM.
Same read-out and setting: as for `CCC[C@H](NC(=O)[C@H](Cc1c[nH]cn1)NC(=O)[C@H](Cc1ccccc1)NC(=O)[C@@H]1CCCN1C(=O)[C@H](Cc1c[nH]cn1)NC(=O)[C@@H]1CCCN1)C(=O)N[C@H](C(=O)NC(=O)[C@@H](N)Cc1ccccc1)[C@@H](C)CC` (H-PHPFH[Nva]-X2), the figure is over 1000 µM.
Still for that read-out and setting: as for `CC(C)C[C@H](NC(=O)[C@H](Cc1c[nH]cn1)NC(=O)[C@H](Cc1ccccc1)NC(=O)[C@@H]1CCCN1C(=O)[C@H](Cc1c[nH]cn1)NC(=O)[C@@H]1CCCN1)[C@@H](O)CC(N)=O` (H-PHPFH[Sta]-NH2), the figure is 0.9 µM.
`CC[C@H](C)[C@H](NC(=O)C[C@H](O)[C@H](CC(C)C)NC(=O)[C@H](Cc1c[nH]cn1)NC(=O)[C@H](Cc1ccccc1)NC(=O)[C@@H]1CCCN1C(=O)[C@H](Cc1c[nH]cn1)NC(=O)[C@@H]1CCCN1)C(=O)N[C@@H](Cc1ccccc1)C(N)=O` (H-PHPFH[Sta]IF-NH2): in assay [2], the IC50 is over 1 µM.
As for `CC[C@H](C)[C@H](NC(=O)[C@H](CCCc1ccccc1)NC(=O)[C@H](Cc1c[nH]cn1)NC(=O)[C@H](Cc1ccccc1)NC(=O)[C@@H]1CCCN1C(=O)[C@H](Cc1c[nH]cn1)NC(=O)[C@@H]1CCCN1)C(=O)N[C@@H](Cc1ccccc1)C(N)=O` (H-PHPFH[hhPhe]IF-NH2), inhibition in assay [1] was half-maximal at 0.03 µM (IC50). This counts as double-digit nanomolar.
On the same count and under the same terms, the result for `CC[C@H](C)[C@H](NC(=O)[C@H](CCCc1ccccc1)NC(=O)[C@H](Cc1cnc[nH]1)NC(=O)[C@H](Cc1ccccc1)NC(=O)[C@@H]1CCCN1C(=O)[C@H](Cc1cnc[nH]1)NC(=O)[C@@H]1CCCN1)C(=O)N[C@@H](Cc1cnc[nH]1)C(=O)N[C@@H](CCCCN)C(C)=O` (H-PHPFH[hhPhe]IH-X3) reads 0.03 µM; that for `CC[C@H](C)[C@H](NC(=O)[C@H](CCCc1ccccc1)NC(=O)[C@H](CCCCN)NC(=O)[C@H](Cc1ccccc1)NC(=O)[C@@H]1CCCN1C(=O)[C@H](Cc1c[nH]cn1)NC(=O)[C@@H]1CCCN1)C(=O)N[C@@H](Cc1ccccc1)C(N)=O` (H-PHPFK[hhPhe]IF-NH2), 3.9 µM; that for `CC[C@H](C)[C@H](NC(=O)[C@H](CCCc1ccccc1)NC(=O)[C@H](Cc1c[nH]cn1)NC(=O)[C@H](Cc1cn(C=O)c2ccccc12)NC(=O)[C@@H]1CCCN1)C(=O)N[C@@H](Cc1ccccc1)C(N)=O` (H-PW(For)H[hhPhe]IF-NH2), 0.067 µM.
The same measure, in the same setting: as for `CC[C@H](C)[C@H](NC(=O)[C@H](CCCc1ccccc1)NC(=O)[C@H](Cc1c[nH]cn1)NC(=O)[C@H](Cc1cn(C=O)c2ccccc12)NC(=O)[C@@H]1CCCN1)C(=O)N[C@@H](Cc1cn(C=O)c2ccccc12)C(N)=O` (H-PW(For)H[hhPhe]IW(For)-NH2), the figure is 0.24 µM; as for `CC[C@H](C)[C@H](NC(=O)CC(O)C(CC(C)C)NC(=O)[C@H](Cc1cnc[nH]1)NC(=O)[C@H](Cc1ccccc1)NC(=O)[C@@H]1CCCN1C(=O)[C@H](Cc1cn(C=O)c2ccccc12)NC(=O)[C@@H]1CCCN1)C(=O)N[C@@H](Cc1cn(C=O)c2ccccc12)C(N)=O` (stereo partly drawn) (H-PW(For)PFH[X1]IW(For)-NH2), 0.016 µM.
As for `CC[C@H](C)[C@H](NC(=O)[C@H](CCCc1ccccc1)NC(=O)[C@H](Cc1c[nH]cn1)NC(=O)[C@H](Cc1ccccc1)NC(=O)[C@@H]1CCCN1C(=O)[C@H](Cc1cn(C=O)c2ccccc12)NC(=O)[C@@H]1CCCN1)C(=O)N[C@@H](Cc1cn(C=O)c2ccccc12)C(N)=O` (H-PW(For)PFH[hhPhe]IW(For)-NH2), the IC50 in assay [1] was determined as 0.027 µM.
The same measure, in the same setting: the result for `CC[C@H](C)[C@H](NC(=O)[C@H](CCCc1ccccc1)NC(=O)[C@H](Cc1c[nH]cn1)NC(=O)[C@H](Cc1cn(C=O)c2ccccc12)NC(=O)[C@@H]1CCCN1C(=O)[C@H](Cc1cn(C=O)c2ccccc12)NC(=O)[C@@H]1CCCN1)C(=O)N[C@@H](Cc1ccccc1)C(N)=O` (H-PW(For)PW(For)H[hhPhe]IF-NH2) reads 0.03 µM.
Still for that read-out and setting: as for `CC[C@H](C)[C@H](NC(=O)[C@H](CCCc1ccccc1)NC(=O)[C@H](Cc1c[nH]cn1)NC(=O)[C@H](Cc1cn(C=O)c2ccccc12)NC(=O)[C@@H]1CCCN1C(=O)[C@H](Cc1cn(C=O)c2ccccc12)NC(=O)[C@@H]1CCCN1)C(=O)N[C@@H](Cc1cn(C=O)c2ccccc12)C(N)=O` (H-PW(For)PW(For)H[hhPhe]IW(For)-NH2), the figure is 0.049 µM; as for H-PFHFFVYK-NH2, 100 µM; as for H-PHPFHFFFVYK-OH [RIP], 5.2 µM.
Still for that read-out and setting: as for H-PHPFRFFVYK-OH, the figure is 200 µM.

(Values after ChEMBL document CHEMBL1123793, “Analysis of structure-activity relationships in renin substrate analogue inhibitory peptides” (J Med Chem, 1987).)
